Assay [1] concerns the target T1, Calcium/calmodulin-dependent protein kinase type IV (Homo sapiens) (UniProt Q16566).
T1 sequence (whole entry): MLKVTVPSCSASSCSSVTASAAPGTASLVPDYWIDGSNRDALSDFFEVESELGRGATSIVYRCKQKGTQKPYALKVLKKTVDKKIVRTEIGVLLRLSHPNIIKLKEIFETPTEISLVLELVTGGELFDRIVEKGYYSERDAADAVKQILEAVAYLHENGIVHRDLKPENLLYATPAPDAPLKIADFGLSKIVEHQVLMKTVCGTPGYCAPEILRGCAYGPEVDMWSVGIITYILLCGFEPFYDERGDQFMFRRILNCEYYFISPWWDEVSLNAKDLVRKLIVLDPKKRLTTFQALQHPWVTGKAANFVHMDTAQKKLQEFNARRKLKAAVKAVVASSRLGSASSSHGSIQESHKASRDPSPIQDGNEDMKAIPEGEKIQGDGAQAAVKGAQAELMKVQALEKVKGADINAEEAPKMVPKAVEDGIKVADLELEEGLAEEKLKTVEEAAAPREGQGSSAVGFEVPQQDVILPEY
Briefly: Inhibition of CaMK4 at 10 uM by HTRF assay relative to control. In outline:
(§1)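 HTRF kinase assay, one panel of kinases. Inhibitor stock 50 µM in 100% DMSO; tested at 10 µM. ATP and substrate at final levels near Km. Final buffer: 50 mM Hepes/NaOH pH 7.4, 40 µM Na3VO4, 0.005% Tween-20, 1 mM DTT, MnCl2 or MgCl2 at kinase-dependent levels. Started by adding ATP/substrate. Reaction run at room temperature, time varied by kinase. Detection mix in 50 mM Hepes pH 7.4, 0.1% BSA, 150 mM KF, incubated ≥1 h at room temperature. Activity expressed as % of uninhibited control; n=2.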
In general terms: Time-resolved FRET reads energy transfer from a long-lived donor to a nearby acceptor.

In assay [2] the target is MAP kinase-activated protein kinase 2 (Homo sapiens) (UniProt P49137). The assay is described as follows: Inhibition of MAPKAPK2 at 10 uM by HTRF assay relative to control. In outline:
as §1

Assay [3] deals with Protein kinase C alpha type (Homo sapiens) (UniProt P17252). Briefly: Inhibition of PKCalpha at 10 uM by HTRF assay relative to control. Summed up: as §1
Assay [4] addresses Mitogen-activated protein kinase 14 (Homo sapiens) (UniProt Q16539). The assay is described as follows: Inhibition of p38alpha at 10 uM by HTRF assay relative to control. In outline:
as §1

In assay [5] the target is Calcium/calmodulin-dependent protein kinase type II subunit alpha (Homo sapiens) (UniProt Q9UQM7). Briefly: Inhibition of CaMK2alpha at 10 uM by HTRF assay relative to control. In outline: as §1
The target of assay [6] is Platelet-derived growth factor receptor beta (Homo sapiens) (UniProt P09619). Briefly: Inhibition of PDGFRbeta at 10 uM by HTRF assay relative to control. In outline:
as §1

Assay [7] concerns the target Focal adhesion kinase 1 (Homo sapiens) (UniProt Q05397). Briefly: Inhibition of FAK at 10 uM by HTRF assay relative to control. In outline: as §1
For assay [8], the target named is T2, Ephrin type-B receptor 4 (Homo sapiens) (UniProt P54760).
T2 sequence (whole entry): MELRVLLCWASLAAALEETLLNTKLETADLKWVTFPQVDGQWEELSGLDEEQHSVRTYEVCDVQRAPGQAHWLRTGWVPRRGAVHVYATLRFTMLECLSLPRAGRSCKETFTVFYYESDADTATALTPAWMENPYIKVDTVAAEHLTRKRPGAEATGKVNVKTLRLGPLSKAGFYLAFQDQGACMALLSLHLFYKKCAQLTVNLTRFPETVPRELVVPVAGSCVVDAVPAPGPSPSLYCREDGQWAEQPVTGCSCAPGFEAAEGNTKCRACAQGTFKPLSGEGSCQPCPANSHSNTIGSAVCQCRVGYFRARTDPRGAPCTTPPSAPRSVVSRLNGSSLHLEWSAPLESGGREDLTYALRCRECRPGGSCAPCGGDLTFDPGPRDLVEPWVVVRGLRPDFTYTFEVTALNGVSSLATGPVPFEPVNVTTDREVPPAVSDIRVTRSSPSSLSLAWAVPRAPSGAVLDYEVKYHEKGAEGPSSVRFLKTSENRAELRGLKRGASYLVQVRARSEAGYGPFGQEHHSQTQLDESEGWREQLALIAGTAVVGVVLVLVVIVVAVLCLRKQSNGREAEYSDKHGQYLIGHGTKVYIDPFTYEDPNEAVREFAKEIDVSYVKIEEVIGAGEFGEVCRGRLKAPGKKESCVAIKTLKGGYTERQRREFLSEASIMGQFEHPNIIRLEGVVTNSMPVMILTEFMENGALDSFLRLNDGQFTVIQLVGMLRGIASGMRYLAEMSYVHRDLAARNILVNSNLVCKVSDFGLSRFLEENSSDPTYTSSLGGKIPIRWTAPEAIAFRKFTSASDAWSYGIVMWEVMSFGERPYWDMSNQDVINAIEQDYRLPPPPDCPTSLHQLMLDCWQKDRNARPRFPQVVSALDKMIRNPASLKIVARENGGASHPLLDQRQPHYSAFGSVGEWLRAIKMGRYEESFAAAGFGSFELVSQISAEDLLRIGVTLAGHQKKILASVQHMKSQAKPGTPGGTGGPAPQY
Briefly: Inhibition of EphB4 at 10 uM by HTRF assay relative to control. In outline:
as §1

Assay [9] has as its target Vascular endothelial growth factor receptor 1 (Homo sapiens) (UniProt P17948). Briefly: Inhibition of FLT1 at 10 uM by HTRF assay relative to control. Summed up:
as §1

For assay [10], the target named is 3-phosphoinositide-dependent protein kinase 1 (Homo sapiens) (UniProt O15530). Briefly: Inhibition of PDK1 at 10 uM by HTRF assay relative to control.
Assay [11] concerns the target Protein kinase C gamma type (Homo sapiens) (UniProt P05129). Briefly: Inhibition of PKCgamma at 10 uM by HTRF assay relative to control. Summed up:
as §1

Assay [12] has as its target Vascular endothelial growth factor receptor 2 (Homo sapiens) (UniProt P35968). The assay is described as follows: Inhibition of KDR at 10 uM by HTRF assay relative to control. Summed up:
as §1

Assay [13] deals with Receptor-type tyrosine-protein kinase FLT3 (Homo sapiens) (UniProt P36888). Briefly: Inhibition of FLT3 at 10 uM by HTRF assay relative to control. In outline:
as §1

Assay [14] addresses Epidermal growth factor receptor (Homo sapiens) (UniProt P00533). Briefly: Inhibition of EGFR at 10 uM by HTRF assay relative to control. Summed up:
as §1

For assay [15], the target named is Mitogen-activated protein kinase 9 (Homo sapiens) (UniProt P45984). The assay is described as follows: Inhibition of JNK2 at 10 uM by HTRF assay relative to control. In outline: as §1
Mitogen-activated protein kinase 9 (Homo sapiens), sequence (P45984 whole entry, looked up): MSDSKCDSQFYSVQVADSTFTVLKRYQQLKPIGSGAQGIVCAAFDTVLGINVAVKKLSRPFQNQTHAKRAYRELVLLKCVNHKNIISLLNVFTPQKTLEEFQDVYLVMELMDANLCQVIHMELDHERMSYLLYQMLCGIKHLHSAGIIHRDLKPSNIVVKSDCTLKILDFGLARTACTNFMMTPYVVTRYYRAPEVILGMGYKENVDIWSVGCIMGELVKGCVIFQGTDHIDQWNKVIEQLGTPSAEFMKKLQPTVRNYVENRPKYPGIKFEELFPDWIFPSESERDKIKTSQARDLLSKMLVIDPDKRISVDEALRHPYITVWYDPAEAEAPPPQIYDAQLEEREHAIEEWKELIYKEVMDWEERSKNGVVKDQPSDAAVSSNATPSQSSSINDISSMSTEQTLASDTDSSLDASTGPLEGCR

Epidermal growth factor receptor (Homo sapiens), sequence (P00533 whole entry): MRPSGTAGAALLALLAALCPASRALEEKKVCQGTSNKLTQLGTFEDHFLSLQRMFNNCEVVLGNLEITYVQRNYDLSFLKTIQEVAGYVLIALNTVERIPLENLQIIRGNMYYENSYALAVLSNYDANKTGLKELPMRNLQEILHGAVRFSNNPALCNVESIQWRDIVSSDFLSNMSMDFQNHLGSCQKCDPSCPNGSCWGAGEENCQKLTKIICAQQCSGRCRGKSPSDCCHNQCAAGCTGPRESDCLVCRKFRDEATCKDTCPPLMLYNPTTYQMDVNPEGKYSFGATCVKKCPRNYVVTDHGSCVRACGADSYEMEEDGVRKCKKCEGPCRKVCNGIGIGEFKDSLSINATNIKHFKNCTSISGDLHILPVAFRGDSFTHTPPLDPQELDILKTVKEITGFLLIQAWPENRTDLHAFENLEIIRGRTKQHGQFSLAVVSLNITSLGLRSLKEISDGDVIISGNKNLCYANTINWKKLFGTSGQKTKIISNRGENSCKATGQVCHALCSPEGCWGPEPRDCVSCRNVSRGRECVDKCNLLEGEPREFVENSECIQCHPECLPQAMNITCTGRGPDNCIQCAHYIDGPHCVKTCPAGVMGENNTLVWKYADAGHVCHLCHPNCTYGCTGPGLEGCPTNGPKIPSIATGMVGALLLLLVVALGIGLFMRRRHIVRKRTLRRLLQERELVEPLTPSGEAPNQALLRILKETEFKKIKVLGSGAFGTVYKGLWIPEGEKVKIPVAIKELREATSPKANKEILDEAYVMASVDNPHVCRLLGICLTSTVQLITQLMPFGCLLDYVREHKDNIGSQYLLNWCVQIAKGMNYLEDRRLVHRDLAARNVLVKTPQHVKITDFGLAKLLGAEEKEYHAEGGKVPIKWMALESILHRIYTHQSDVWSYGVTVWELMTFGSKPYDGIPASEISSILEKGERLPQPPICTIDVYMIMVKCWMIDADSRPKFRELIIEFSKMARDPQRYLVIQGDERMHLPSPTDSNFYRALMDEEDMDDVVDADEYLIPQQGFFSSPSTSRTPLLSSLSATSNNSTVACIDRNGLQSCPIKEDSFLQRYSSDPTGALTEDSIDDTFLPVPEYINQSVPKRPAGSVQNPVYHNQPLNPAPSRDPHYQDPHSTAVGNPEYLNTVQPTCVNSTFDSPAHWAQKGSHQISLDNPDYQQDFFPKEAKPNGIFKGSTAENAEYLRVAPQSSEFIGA
Mitogen-activated protein kinase 14 (Homo sapiens), sequence (Q16539 whole entry): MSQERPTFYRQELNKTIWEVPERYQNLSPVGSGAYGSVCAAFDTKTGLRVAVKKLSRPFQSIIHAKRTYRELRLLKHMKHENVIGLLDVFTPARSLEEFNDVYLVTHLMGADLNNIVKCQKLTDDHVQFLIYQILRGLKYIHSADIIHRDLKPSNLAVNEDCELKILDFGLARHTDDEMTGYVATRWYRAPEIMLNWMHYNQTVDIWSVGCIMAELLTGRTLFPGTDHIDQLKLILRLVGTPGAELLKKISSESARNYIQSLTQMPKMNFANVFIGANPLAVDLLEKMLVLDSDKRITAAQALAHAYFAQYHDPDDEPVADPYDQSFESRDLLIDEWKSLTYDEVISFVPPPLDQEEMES
Vascular endothelial growth factor receptor 2 (Homo sapiens), sequence (P35968 whole entry): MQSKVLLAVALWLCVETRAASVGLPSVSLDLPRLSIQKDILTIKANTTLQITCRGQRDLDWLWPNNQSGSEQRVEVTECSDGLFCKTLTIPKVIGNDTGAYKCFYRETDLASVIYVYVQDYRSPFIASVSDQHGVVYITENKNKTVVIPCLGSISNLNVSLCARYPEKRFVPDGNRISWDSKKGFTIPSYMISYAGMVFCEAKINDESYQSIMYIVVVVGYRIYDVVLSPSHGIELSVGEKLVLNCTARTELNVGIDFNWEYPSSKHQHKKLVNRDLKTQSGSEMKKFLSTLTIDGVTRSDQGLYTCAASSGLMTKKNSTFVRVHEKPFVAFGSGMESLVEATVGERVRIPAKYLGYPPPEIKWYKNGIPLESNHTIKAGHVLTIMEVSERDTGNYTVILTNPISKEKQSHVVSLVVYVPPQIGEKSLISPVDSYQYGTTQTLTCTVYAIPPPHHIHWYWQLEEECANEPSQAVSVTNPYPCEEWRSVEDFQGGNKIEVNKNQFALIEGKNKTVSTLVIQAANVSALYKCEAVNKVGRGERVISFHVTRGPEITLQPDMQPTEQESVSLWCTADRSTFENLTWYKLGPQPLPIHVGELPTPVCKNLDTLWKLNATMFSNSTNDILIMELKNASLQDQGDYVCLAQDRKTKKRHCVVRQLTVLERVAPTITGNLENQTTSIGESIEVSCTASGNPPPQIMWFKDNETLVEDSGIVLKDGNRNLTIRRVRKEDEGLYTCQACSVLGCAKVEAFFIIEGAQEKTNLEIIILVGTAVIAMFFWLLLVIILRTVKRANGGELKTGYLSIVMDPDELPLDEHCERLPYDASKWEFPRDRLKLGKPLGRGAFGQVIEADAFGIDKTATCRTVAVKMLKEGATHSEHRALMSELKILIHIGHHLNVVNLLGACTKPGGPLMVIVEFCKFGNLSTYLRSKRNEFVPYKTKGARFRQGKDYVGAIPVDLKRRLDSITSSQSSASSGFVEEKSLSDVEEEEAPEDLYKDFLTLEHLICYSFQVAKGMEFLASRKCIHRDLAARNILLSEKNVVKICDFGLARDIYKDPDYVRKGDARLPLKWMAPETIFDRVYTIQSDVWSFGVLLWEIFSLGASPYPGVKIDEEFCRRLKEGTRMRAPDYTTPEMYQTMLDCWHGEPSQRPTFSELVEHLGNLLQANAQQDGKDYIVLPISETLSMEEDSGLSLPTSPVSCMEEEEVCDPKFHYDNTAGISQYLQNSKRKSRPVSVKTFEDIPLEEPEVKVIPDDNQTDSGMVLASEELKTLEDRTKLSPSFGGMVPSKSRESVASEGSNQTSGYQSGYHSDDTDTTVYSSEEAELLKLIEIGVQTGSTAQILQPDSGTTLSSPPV
Calcium/calmodulin-dependent protein kinase type II subunit alpha (Homo sapiens), sequence (Q9UQM7 whole entry): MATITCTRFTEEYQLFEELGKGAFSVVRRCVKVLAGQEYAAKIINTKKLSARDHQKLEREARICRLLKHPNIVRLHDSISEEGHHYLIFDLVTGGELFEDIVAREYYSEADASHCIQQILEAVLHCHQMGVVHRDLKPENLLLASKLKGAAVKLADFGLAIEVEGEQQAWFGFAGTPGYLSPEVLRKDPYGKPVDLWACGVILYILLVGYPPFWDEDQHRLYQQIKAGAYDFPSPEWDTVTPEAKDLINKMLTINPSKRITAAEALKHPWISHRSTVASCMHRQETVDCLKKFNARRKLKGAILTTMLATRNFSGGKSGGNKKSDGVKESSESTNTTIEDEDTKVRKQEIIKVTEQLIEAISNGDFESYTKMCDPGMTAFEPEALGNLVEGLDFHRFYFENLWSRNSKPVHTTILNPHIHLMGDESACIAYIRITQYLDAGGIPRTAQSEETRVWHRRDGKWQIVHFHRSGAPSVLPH
3-phosphoinositide-dependent protein kinase 1 (Homo sapiens), sequence (O15530 whole entry, looked up): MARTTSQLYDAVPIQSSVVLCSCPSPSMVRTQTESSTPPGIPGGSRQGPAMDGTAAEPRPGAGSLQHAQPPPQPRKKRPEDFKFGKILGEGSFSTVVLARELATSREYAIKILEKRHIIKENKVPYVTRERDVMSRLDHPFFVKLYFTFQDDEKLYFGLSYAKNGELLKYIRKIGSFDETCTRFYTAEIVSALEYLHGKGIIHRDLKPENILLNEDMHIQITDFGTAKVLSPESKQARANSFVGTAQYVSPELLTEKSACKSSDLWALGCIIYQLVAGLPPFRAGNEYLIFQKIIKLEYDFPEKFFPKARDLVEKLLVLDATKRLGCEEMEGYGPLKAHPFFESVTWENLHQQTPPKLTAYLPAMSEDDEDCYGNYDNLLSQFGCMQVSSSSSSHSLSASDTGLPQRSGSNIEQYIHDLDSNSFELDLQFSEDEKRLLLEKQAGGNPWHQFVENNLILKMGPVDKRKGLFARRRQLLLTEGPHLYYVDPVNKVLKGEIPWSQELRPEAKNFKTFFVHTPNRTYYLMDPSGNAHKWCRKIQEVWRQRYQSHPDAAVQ

Usually inhibition stands for the relative decrease from the control value, in per cent. On to `CN(C)CC(C)(C)CNC(=O)[C@@H]1CCCN1c1nccc(Nc2ccccc2)n1`, for which the inhibition came out at 0% in assay [1]; 4% in [2]; 0% in [3]; 0% in assay [4]; 0% in [5]; 5% in [6]. Also, the inhibition in assay [7] was 4%; in [8] it was 0%; in [9] it was 12%; in assay [10], 10%; in assay [11], 2%; in assay [12], 5%. Further, the results for the inhibition in assay [13], in assay [14] and in assay [15] were 0%, 0% and 2%, respectively.

Take `Cc1cccc(CN2CCN(c3cc(N(C)c4cccc(C)c4)ncn3)CC2)c1`: the inhibition in assay [1] was 0%; in assay [2], 0%; in [3], 3%; in [4], 1%; in assay [5], 0%; in assay [6], 6%. The inhibition in [7] amounted to 4%; in [8], 0%; in assay [9], 0%; in assay [10] it was 3%; in assay [11], 2%; in assay [12], 3%. Further, the values for the inhibition in [13], in assay [14] and in assay [15] were 0%, 0% and 5%, respectively.

Take `CN(C)c1ccc(C(=O)N2CCN(c3ncnc4c3CN(Cc3ccccc3)CC4)CC2)c2ccccc12`: the inhibition in assay [1] worked out at 0%; in assay [2], 3%; in assay [3], 0%; in assay [4], 4%; in assay [5] it was 0%; in [6] it was 4%. Besides, the inhibition was determined as 0% in assay [7]; 0% in [8]; 0% in assay [9]; 0% in assay [10]; 4% in [11]; 3% in assay [12]. Moreover, the inhibition stood at 0% in assay [13], 0% in assay [14] and 1% in assay [15].

As to `COc1cccc(Nc2cc(Nc3cccc(C(=O)NCCCn4ccnc4)c3)nc(N)n2)c1`, the inhibition in [1] was 0%; in assay [2], 0%; in assay [3], 2%; in assay [4], 11%; in [5], 0%; in [6], 7%. Besides, the inhibition came to 10% in [7]; 0% in assay [8]; 4% in assay [9]; 1% in [10]; 0% in assay [11]; 13% in assay [12]. Moreover, the results for the inhibition in assay [13], in assay [14] and in assay [15] were 1%, 91% and 32%, respectively.

For the molecule `COC[C@@H]1CCCN1C(=O)C1CCCN1c1cc(Nc2cccc(Br)c2)ncn1` (stereo not given in full), the inhibition in assay [1] was determined as 0%; in assay [2], 0%; in [3], 0%; in assay [4], 0%; in assay [5] it was 0%; in [6] it was 6%. For the same molecule, the inhibition was 5% in assay [7]; 0% in assay [8]; 0% in [9]; 0% in [10]; 5% in assay [11]; 0% in assay [12]. The inhibition in assay [13], in [14] and in assay [15] was 0% throughout.

The values are drawn from ChEMBL document CHEMBL1150387, “Development and experimental validation of a docking strategy for the generation of kinase-targeted libraries” (J Med Chem, 2008).
